Activity calls are given as the source filed them. The rule behind the calls is not given here.
What was measured:
Mus musculus [1] = assay: Teratogenic effect in SWV mouse assessed as fetuses with neural tube deffects at 486 mg/kg, ip administered on morning of day 8 of gestation; type: toxicity, organism-based; parameters: dose 486 mg/kg, route intraperitoneal; conditions: in vivo
Outline: (§1)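 Two-month-old nulligravid SWV females were mated overnight and checked for vaginal plugs the next morning; gestation onset was set at 10 p.m. the previous night. On gestation day 8.5, each dam received a single ip injection (0.55-2.7 mmol/kg range) or vehicle (25% aqueous Cremophor EL) at 10 μL/g body weight. Litters were scored for implants, resorptions, live and dead fetuses, and fetuses with neural tube defects.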

Mus musculus [2] = assay: Anticonvulsant activity in CF1 albino mouse assessed as inhibition of maximal electroshock-induced seizures at 300 mg/kg, ip after 0.5 hrs; type: functional, organism-based; parameters: dose 300 mg/kg
Outline: (§2)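 Test compounds suspended in 0.5% methylcellulose and given ip to adult male CF no. 1 albino mice (18-25 g) at 0.01 mL/g body weight before maximal electroshock challenge.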

Mus musculus [3] = assay: Teratogenic effect in SWV mouse assessed as live fetuses at 486 mg/kg, ip administered on morning of day 8 of gestation; type: toxicity, organism-based; parameters: dose 486 mg/kg, route intraperitoneal; conditions: in vivo
Outline: (§3)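 SWV inbred mice: two-month-old nulligravid females mated overnight with males and checked for vaginal plugs next morning; gestation onset taken as 10 p.m. the previous night. On gestation day 8.5 each dam got one ip injection, 0.55–2.7 mmol/kg, in 25% aqueous Cremophor EL (vehicle controls dosed alike), 10 μL/g body weight. Litters and implants tallied; resorptions and live fetuses reported as counts with percentages.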

Mus musculus [4] = assay: Teratogenic effect in SWV mouse assessed as live fetuses at 148 mg/kg, ip administered on morning of day 8 of gestation; type: toxicity, organism-based; parameters: dose 148 mg/kg, route intraperitoneal; conditions: in vivo; outline: as §1
Mus musculus [5] = assay: Anticonvulsant activity in CF1 albino mouse assessed as inhibition of maximal electroshock-induced seizures at 300 mg/kg, ip after 4 hrs; type: functional, organism-based; parameters: dose 300 mg/kg; outline: as §2
Rattus norvegicus [6] = assay: Neurotoxicity in Sprague-Dawley rat assessed as motor impairment at 30 mg/kg, po after 0.25 to 4 hrs; conditions: in vivo
Rattus norvegicus [7] = assay: Anticonvulsant activity in Sprague-Dawley rat assessed as inhibition of maximal electroshock-induced seizures at 30 mg/kg, po after 2 hrs
Mus musculus [8] = assay: Teratogenic effect in SWV mouse assessed as resorptions at 486 mg/kg, ip administered on morning of day 8 of gestation; type: toxicity, organism-based; parameters: dose 486 mg/kg, route intraperitoneal; conditions: in vivo; outline: as §3
Mus musculus [9] = assay: Neurotoxicity in CF1 albino mouse assessed as motor impairment at 300 mg/kg, ip after 4 hrs; type: toxicity, organism-based; parameters: dose 300 mg/kg, route intraperitoneal; conditions: in vivo
Mus musculus [10] = assay: Anticonvulsant activity in CF1 albino mouse assessed as inhibition of maximal electroshock-induced seizures at 100 mg/kg, ip after 4 hrs; type: functional, organism-based; parameters: dose 100 mg/kg; outline: as §2
Mus musculus [11] = assay: Anticonvulsant activity in CF1 albino mouse assessed as inhibition of subcutaneous pentylenetetrazole-induced seizures at 100 mg/kg, ip after 0.5 hrs; type: functional, organism-based; parameters: dose 100 mg/kg
Outline: (§4)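 Adult male CF no. 1 albino mice (18-25 g) dosed ip with compound suspended in 0.5% methylcellulose (0.01 mL/g). Convulsant: pentylenetetrazol dissolved in 0.9% saline as a 0.85% solution for mice, given subcutaneously.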

Mus musculus [12] = assay: Teratogenic effect in SWV mouse assessed as fetuses with neural tube deffects at 729 mg/kg, ip administered on morning of day 8 of gestation; type: toxicity, organism-based; parameters: dose 729 mg/kg, route intraperitoneal; conditions: in vivo; outline: as §1
Mus musculus [13] = assay: Anticonvulsant activity in CF1 albino mouse assessed as inhibition of subcutaneous pentylenetetrazole-induced seizures at 300 mg/kg, ip after 0.5 hrs; type: functional, organism-based; parameters: dose 300 mg/kg; outline: as §4
Mus musculus [14] = assay: Anticonvulsant activity in CF1 albino mouse assessed as inhibition of subcutaneous pentylenetetrazole-induced seizures at 30 mg/kg, ip after 0.5 hrs; type: functional, organism-based; parameters: dose 30 mg/kg; outline: as §4
Mus musculus [15] = assay: Neurotoxicity in CF1 albino mouse assessed as motor impairment at 100 mg/kg, ip after 4 hrs; type: toxicity, organism-based; parameters: dose 100 mg/kg, route intraperitoneal; conditions: in vivo
Mus musculus [16] = assay: Neurotoxicity in CF1 albino mouse assessed as motor impairment at 30 mg/kg, ip after 0.5 hrs; type: toxicity, organism-based; parameters: dose 30 mg/kg, route intraperitoneal; conditions: in vivo
Rattus norvegicus [17] = species on record: Rattus norvegicus; assay: Protective index, ratio of TD50 for rat to ED50 for maximal electroshock-induced rat seizure model
Mus musculus [18] = assay: Neurotoxicity in CF1 albino mouse assessed as motor impairment at 300 mg/kg, ip after 0.5 hrs; type: toxicity, organism-based; parameters: dose 300 mg/kg, route intraperitoneal; conditions: in vivo
Rattus norvegicus [19] = assay: Anticonvulsant activity in Sprague-Dawley rat assessed as inhibition of maximal electroshock-induced seizures at 30 mg/kg, po after 1 hr
Mus musculus [20] = assay: Anticonvulsant activity in CF1 albino mouse assessed as inhibition of maximal electroshock-induced seizures at 100 mg/kg, ip after 0.5 hrs; type: functional, organism-based; parameters: dose 100 mg/kg; outline: as §2
Mus musculus [21] = assay: Teratogenic effect in SWV mouse assessed as live fetuses at 294 mg/kg, ip administered on morning of day 8 of gestation; type: toxicity, organism-based; parameters: dose 294 mg/kg, route intraperitoneal; conditions: in vivo; outline: as §1
Mus musculus [22] = assay: Anticonvulsant activity in CF1 albino mouse assessed as inhibition of subcutaneous pentylenetetrazole-induced seizures at 300 mg/kg, ip after 4 hrs; type: functional, organism-based; parameters: dose 300 mg/kg; outline: as §4
Mus musculus [23] = assay: Teratogenic effect in SWV mouse assessed as resorptions at 729 mg/kg, ip administered on morning of day 8 of gestation; type: toxicity, organism-based; parameters: dose 729 mg/kg, route intraperitoneal; conditions: in vivo; outline: as §3
Mus musculus [24] = assay: Teratogenic effect in SWV mouse assessed as live fetuses at 729 mg/kg, ip administered on morning of day 8 of gestation; type: toxicity, organism-based; parameters: dose 729 mg/kg, route intraperitoneal; conditions: in vivo; outline: as §3
Mus musculus [25] = assay: Teratogenic effect in SWV mouse assessed as fetuses with neural tube deffects at 294 mg/kg, ip administered on morning of day 8 of gestation; type: toxicity, organism-based; parameters: dose 294 mg/kg, route intraperitoneal; conditions: in vivo; outline: as §1
Mus musculus [26] = assay: Teratogenic effect in SWV mouse assessed as fetuses with neural tube deffects at 148 mg/kg, ip administered on morning of day 8 of gestation; type: toxicity, organism-based; parameters: dose 148 mg/kg, route intraperitoneal; conditions: in vivo; outline: as §1
Mus musculus [27] = assay: Neurotoxicity in CF1 albino mouse assessed as motor impairment at 100 mg/kg, ip after 0.5 hrs; type: toxicity, organism-based; parameters: dose 100 mg/kg, route intraperitoneal; conditions: in vivo
Mus musculus [28] = assay: Teratogenic effect in SWV mouse assessed as resorptions at 294 mg/kg, ip administered on morning of day 8 of gestation; type: toxicity, organism-based; parameters: dose 294 mg/kg, route intraperitoneal; conditions: in vivo; outline: as §3
Rattus norvegicus [29] = assay: Anticonvulsant activity in po dosed rat assessed as inhibition of maximal electroshock-induced seizures
Mus musculus [30] = assay: Anticonvulsant activity in CF1 albino mouse assessed as inhibition of maximal electroshock-induced seizures at 30 mg/kg, ip after 4 hrs; type: functional, organism-based; parameters: dose 30 mg/kg; outline: as §2
Mus musculus [31] = assay: Teratogenic effect in SWV mouse assessed as resorptions at 148 mg/kg, ip administered on morning of day 8 of gestation; type: toxicity, organism-based; parameters: dose 148 mg/kg, route intraperitoneal; conditions: in vivo; outline: as §3
Mus musculus [32] = assay: Neurotoxicity in CF1 albino mouse assessed as motor impairment at 30 mg/kg, ip after 4 hrs; type: toxicity, organism-based; parameters: dose 30 mg/kg, route intraperitoneal; conditions: in vivo
Mus musculus [33] = assay: Anticonvulsant activity in CF1 albino mouse assessed as inhibition of maximal electroshock-induced seizures at 30 mg/kg, ip after 0.5 hrs; type: functional, organism-based; parameters: dose 30 mg/kg; outline: as §2
Rattus norvegicus [34] = assay: Anticonvulsant activity in Sprague-Dawley rat assessed as inhibition of maximal electroshock-induced seizures at 30 mg/kg, po after 4 hrs
Mus musculus [35] = assay: Anticonvulsant activity in CF1 albino mouse assessed as inhibition of subcutaneous pentylenetetrazole-induced seizures at 30 mg/kg, ip after 4 hrs; type: functional, organism-based; parameters: dose 30 mg/kg; outline: as §4
Mus musculus [36] = assay: Anticonvulsant activity in CF1 albino mouse assessed as inhibition of subcutaneous pentylenetetrazole-induced seizures at 100 mg/kg, ip after 4 hrs; type: functional, organism-based; parameters: dose 100 mg/kg; outline: as §4
Mus musculus [37] = assay: Teratogenic effect in SWV mouse assessed as fetuses with neural tube deffects at 562 mg/kg, ip administered on morning of day 8 of gestation; type: toxicity, organism-based; parameters: dose 562 mg/kg, route intraperitoneal; conditions: in vivo; outline: as §1
Mus musculus [38] = assay: Teratogenic effect in SWV mouse assessed as live fetuses at 172 mg/kg, ip administered on morning of day 8 of gestation; type: toxicity, organism-based; parameters: dose 172 mg/kg, route intraperitoneal; conditions: in vivo; outline: as §1
Mus musculus [39] = assay: Teratogenic effect in SWV mouse assessed as fetuses with neural tube deffects at 172 mg/kg, ip administered on morning of day 8 of gestation; type: toxicity, organism-based; parameters: dose 172 mg/kg, route intraperitoneal; conditions: in vivo; outline: as §1
Mus musculus [40] = assay: Teratogenic effect in SWV mouse assessed as resorptions at 562 mg/kg, ip administered on morning of day 8 of gestation; type: toxicity, organism-based; parameters: dose 562 mg/kg, route intraperitoneal; conditions: in vivo; outline: as §3
Mus musculus [41] = assay: Teratogenic effect in SWV mouse assessed as live fetuses at 340 mg/kg, ip administered on morning of day 8 of gestation; type: toxicity, organism-based; parameters: dose 340 mg/kg, route intraperitoneal; conditions: in vivo; outline: as §3
Mus musculus [42] = assay: Teratogenic effect in SWV mouse assessed as resorptions at 172 mg/kg, ip administered on morning of day 8 of gestation; type: toxicity, organism-based; parameters: dose 172 mg/kg, route intraperitoneal; conditions: in vivo; outline: as §3
Mus musculus [43] = assay: Teratogenic effect in SWV mouse assessed as live fetuses at 562 mg/kg, ip administered on morning of day 8 of gestation; type: toxicity, organism-based; parameters: dose 562 mg/kg, route intraperitoneal; conditions: in vivo; outline: as §3
Mus musculus [44] = assay: Teratogenic effect in SWV mouse assessed as resorptions at 340 mg/kg, ip administered on morning of day 8 of gestation; type: toxicity, organism-based; parameters: dose 340 mg/kg, route intraperitoneal; conditions: in vivo; outline: as §3
Mus musculus [45] = assay: Teratogenic effect in SWV mouse assessed as fetuses with neural tube deffects at 340 mg/kg, ip administered on morning of day 8 of gestation; type: toxicity, organism-based; parameters: dose 340 mg/kg, route intraperitoneal; conditions: in vivo; outline: as §1
Rattus norvegicus [46] = assay: Anticonvulsant activity in Sprague-Dawley rat assessed as inhibition of maximal electroshock-induced seizures at 30 mg/kg, po after 15 mins

Row | SMILES | Activity (Mus musculus [2]) | Activity (Mus musculus [5]) | Activity (Rattus norvegicus [6]) | Activity (Mus musculus [9]) | Activity (Mus musculus [11]) | Activity (Mus musculus [13]) | Activity (Mus musculus [14]) | Activity (Mus musculus [15]) | Activity (Mus musculus [16]) | Ratio TD50/ED50 (Rattus norvegicus [17]) | Activity (Mus musculus [18]) | Activity (Mus musculus [22]) | Activity (Mus musculus [27]) | ED50 (Rattus norvegicus [29]) [mg/kg] | Activity (Mus musculus [30]) | Activity (Mus musculus [32]) | Activity (Mus musculus [33]) | Activity (Mus musculus [35]) | Activity (Mus musculus [36]) | also measured
1 | CCC(CC)C(=O)Nc1ccc(S(N)(=O)=O)cc1 | Active | Active | Non-toxic | Non-toxic | inactive | inactive | inactive | Non-toxic | Non-toxic | >50.5 | Non-toxic | inactive | Non-toxic | 9.9 | Active | Non-toxic | Active | inactive | inactive | Activity (Mus musculus [1]): 25.9%; Activity (Mus musculus [3]): 47.9%; Activity (Mus musculus [4]): 93.3%; Activity (Rattus norvegicus [7]): Active; Activity (Mus musculus [8]): 52.1%; Activity (Mus musculus [10]): Active; Activity (Mus musculus [12]): 20.3%; Activity (Rattus norvegicus [19]): Active; Activity (Mus musculus [20]): Active; Activity (Mus musculus [21]): 84.2%; Activity (Mus musculus [23]): 53.2%; Activity (Mus musculus [24]): 46.8%; Activity (Mus musculus [25]): 4.5%; Activity (Mus musculus [26]): 0.8%; Activity (Mus musculus [28]): 15.8%; Activity (Mus musculus [31]): 7.7%; Activity (Rattus norvegicus [34]): Active
2 | CCCC(C(=O)Nc1ccc(S(N)(=O)=O)cc1)C(C)CC (stereo not given) | Active | Active | Non-toxic | Non-toxic | inactive | inactive | inactive | Non-toxic | Non-toxic | >13.9 | Non-toxic | inactive | Non-toxic | 35.8 | inactive | Non-toxic | inactive | inactive | inactive | Activity (Mus musculus [37]): 7.1%; Activity (Mus musculus [38]): 88%; Activity (Mus musculus [39]): 7.8%; Activity (Mus musculus [40]): 50%; Activity (Mus musculus [41]): 66.7%; Activity (Mus musculus [42]): 12%; Activity (Mus musculus [43]): 50%; Activity (Mus musculus [44]): 33.3%; Activity (Mus musculus [45]): 5%; Activity (Rattus norvegicus [46]): inactive

— ChEMBL document CHEMBL1155468, “Syntheses and evaluation of anticonvulsant profile and teratogenicity of novel amide derivatives of branched aliphatic carboxylic acids with 4-aminobenzensulfonamide” (J Med Chem, 2010)
